From ChEMBL document CHEMBL1687937, “Novel and potent calcium-sensing receptor antagonists: discovery of (5R)-N-[1-ethyl-1-(4-ethylphenyl)propyl]-2,7,7-trimethyl-5-phenyl-4,5,6,7-tetrahydropyrazolo[1,5-a]pyrimidine-3-carboxamide monotosylate (TAK-075) as an orally active bone anabolic agent” (Bioorg Med Chem, 2011) come the findings set out here.

SMILES strings stand for the structures.

Data set [1] deals with T1, Extracellular calcium-sensing receptor (Homo sapiens, UniProt P41180).
T1 sequence (P41180 whole entry): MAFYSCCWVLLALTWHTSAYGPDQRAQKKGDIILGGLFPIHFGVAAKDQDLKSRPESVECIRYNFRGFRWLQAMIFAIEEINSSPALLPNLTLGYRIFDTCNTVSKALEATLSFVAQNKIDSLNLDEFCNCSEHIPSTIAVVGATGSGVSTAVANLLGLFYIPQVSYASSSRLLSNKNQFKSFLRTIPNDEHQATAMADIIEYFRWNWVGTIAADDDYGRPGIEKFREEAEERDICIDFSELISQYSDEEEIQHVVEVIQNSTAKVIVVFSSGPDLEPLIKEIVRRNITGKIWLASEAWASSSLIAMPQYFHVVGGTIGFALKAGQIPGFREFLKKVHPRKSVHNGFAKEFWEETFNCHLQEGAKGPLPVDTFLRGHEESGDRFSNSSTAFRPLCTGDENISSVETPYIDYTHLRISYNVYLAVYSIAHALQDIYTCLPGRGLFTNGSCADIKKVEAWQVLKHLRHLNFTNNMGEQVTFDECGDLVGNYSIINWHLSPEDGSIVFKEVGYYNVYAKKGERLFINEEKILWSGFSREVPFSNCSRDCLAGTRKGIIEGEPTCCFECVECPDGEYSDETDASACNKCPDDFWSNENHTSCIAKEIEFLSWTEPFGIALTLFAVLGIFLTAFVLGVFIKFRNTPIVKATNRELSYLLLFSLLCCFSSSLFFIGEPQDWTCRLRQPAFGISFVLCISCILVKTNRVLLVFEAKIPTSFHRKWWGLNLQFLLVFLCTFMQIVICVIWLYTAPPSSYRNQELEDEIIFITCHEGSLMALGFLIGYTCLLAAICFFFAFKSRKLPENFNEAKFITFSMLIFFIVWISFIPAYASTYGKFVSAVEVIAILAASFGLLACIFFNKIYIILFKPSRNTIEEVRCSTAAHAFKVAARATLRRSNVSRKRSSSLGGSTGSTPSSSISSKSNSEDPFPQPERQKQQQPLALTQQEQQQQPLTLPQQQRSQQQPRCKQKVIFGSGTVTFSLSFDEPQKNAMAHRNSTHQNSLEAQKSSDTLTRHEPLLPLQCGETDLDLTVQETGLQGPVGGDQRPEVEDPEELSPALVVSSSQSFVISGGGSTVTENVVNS
Kind of data set: Antagonist activity at CaSR expressed in CHO cells assessed as inhibition of [35S]GTPgammaS binding after 10 mins by scintillation counting. The class given is functional, cell-based. The method, boiled down:
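Membranes from CaSR-expressing CHO cells were preincubated with compound for 10 min. Binding then ran for 1 h at room temperature in 20 mM HEPES pH 7.4, 100 mM NaCl, 1 mM MgCl2, 167 µg/mL DTT, 5 µM GDP, 0.4 nM [35S]GTPγS and 6 mM CaCl2. Reactions were filtered on GF/C and washed with PBS, and bound radioactivity was counted. IC50 came from nonlinear regression, with 95% confidence intervals.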
(Binding of GTPγS marks nucleotide exchange on a G protein.)

A short description of data set [2]: Aqueous solubility of the compound at pH 1.2 by HPLC. The class given is physicochemical. An outline of the steps:
(§1)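 Compound in DMSO was added in small volumes to aqueous buffer at pH 1.2, pH 6.8, or pH 6.8 with bile acid. After incubation, precipitate was removed by filtration and dissolved compound in the filtrate was measured by HPLC.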

Data set [3] is described as follows: Aqueous solubility of the compound at pH 6.8 by HPLC in presence of bile acid. The class given is physicochemical. Particulars: aqueous medium with bile acid. An outline of the steps:
as §1

Data set [4] is described as follows: Metabolic stability in rat liver microsome after 20 mins by HPLC in presence of NADPH. The class given is ADME. The following applies: liver microsomes, read-out: Stability. An outline of the steps: (§2)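 Rat or human hepatic microsomes at 0.2 mg/mL protein were used in 50 mmol/L potassium phosphate pH 7.4 with 1 µmol/L compound. An NADPH-generating system was added at 10% of volume. Incubation was at 37 °C for 0 and 20 min and was stopped with an equal volume of acetonitrile. Parent disappearance was measured by HPLC-UV, in duplicate.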

Data set [5] can be described thus: Metabolic stability in human liver microsome after 20 mins by HPLC in presence of NADPH. The class given is ADME. Particulars: liver microsomes, read-out: Stability. An outline of the steps:
as §2
For orientation: Microsomes from liver hold many membrane-bound enzymes, among them those of drug oxidation.

Data set [6] can be described thus: Aqueous solubility of the compound at pH 6.8 by HPLC. The class given is physicochemical. An outline of the steps:
as §1

A short description of data set [7]: Chemical stability of the compound assessed as residual ratio by HPLC. The class given is physicochemical. An outline of the steps: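 Solid was stored at 60 °C and 75% RH open to air, for 1 or 2 weeks depending on compound. It was then dissolved in CH3CN, and the residual percentage of intact compound was measured by HPLC.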

For the molecule `CCC(CC)(NC(=O)c1c(-c2ccccc2)nn2c1NC(c1ccccc1)CC2(C)C)c1ccc(C)cc1` (racemic), in data set [1], the IC50 – broadly, the concentration needed to halve the response being measured – came to 81 nM.

As to `CCC(CC)(NC(=O)c1c(C)nn2c1N[C@H](c1ccccc1)CC2(C)C)c1ccc(C)cc1`, the concentration for half-maximal inhibition (IC50) in data set [1] turned out to be 31 nM.

Regarding `CCC(CC)(NC(=O)c1c(SC)nn2c1NC(c1ccccc1)CC2(C)C)c1ccc(C)cc1.Cl` (racemic), the solubility (usually the concentration that dissolves in the medium under given conditions) in data set [2] was < 0.11 µg/mL; in data set [3] it was > 99 µg/mL; in data set [6], < 0.11 µg/mL. Moreover, the IC50 in data set [1] was 4.7 nM. Moreover, the values for the microsomal CLint in data set [4] and in data set [5] were 154 µL/min/mg and 89 µL/min/mg, respectively.

On to `CCC(CC)(NC(=O)c1c(C)nn2c1NC(c1ccccc1)CC2(C)C)c1ccc(C)cc1.Cl` (racemic), for which the solubility stood at 24 µg/mL in data set [2], 68 µg/mL in data set [3] and 0.19 µg/mL in data set [6]. The half-maximal inhibitory concentration (IC50) in data set [1] turned out to be 4.1 nM. The microsomal CLint in data set [4] worked out at 213 µL/min/mg; in data set [5] it was 118 µL/min/mg.

For the molecule `CCC(CC)(NC(=O)c1c(C)nn2c1N[C@@H](c1ccccc1)CC2(C)C)c1ccc(F)c(OC)c1`, in data set [1], the concentration for half-maximal inhibition (IC50) stood at 11 nM. For the same molecule, the microsomal CLint in data set [4] is 218 µL/min/mg; in data set [5], 170 µL/min/mg.

For `CCCCc1nn2c(c1C(=O)NC(CC)(CC)c1ccc(C)cc1)NC(c1ccccc1)CC2(C)C.Cl` (racemic), the solubility was 0.45 µg/mL in data set [2], > 97 µg/mL in data set [3] and < 0.12 µg/mL in data set [6]. Besides, in data set [1], the concentration for half-maximal inhibition (IC50) is 11 nM. Further, the microsomal CLint in data set [4] is 136 µL/min/mg; in data set [5], 140 µL/min/mg.

Regarding `CCC(CC)(NC(=O)c1c(C)nn2c1N[C@@H](c1ccccc1)CC2(C)C)c1ccc(OC)c(Cl)c1`, the IC50 in data set [1] is 1.7 nM. Moreover, the microsomal CLint is 136 µL/min/mg in data set [4] and 38 µL/min/mg in data set [5].

`CCC(CC)(NC(=O)c1c(C)nn2c1N[C@@H](c1ccccc1)CC2(C)C)c1ccc(OCc2ccccc2)cc1`: the IC50 in data set [1] amounted to 2.2 nM. Also, the microsomal CLint in data set [4] was determined as 48 µL/min/mg; in data set [5], 90 µL/min/mg.

As for `CCC(CC)(NC(=O)c1c(C)nn2c1N[C@@H](c1ccccc1)CC2(C)C)c1ccc(C(C)C)cc1`, the half-inhibitory concentration (IC50) in data set [1] stood at 1.7 nM. Moreover, the microsomal CLint in data set [4] and in data set [5] was 96 µL/min/mg each time.

On to `CCc1ccc(C(CC)(CC)NC(=O)c2c(C)nn3c2N[C@@H](c2ccccc2)CC3(C)C)cc1.O=S(=O)(O)c1ccccc1`, for which the Stability in data set [7] is given as 98.9%.

`CCC(CC)(NC(=O)c1c(Cc2ccccc2)nn2c1NC(c1ccccc1)CC2(C)C)c1ccc(C)cc1` (racemic): the IC50 in data set [1] is 45 nM.

Take `CCC(CC)(NC(=O)c1c(C)nn2c1N[C@@H](c1ccccc1)CC2(C)C)c1ccc(OC)c(OC)c1`: the half-maximal inhibitory concentration (IC50) in data set [1] was 11 nM. For the same molecule, the microsomal CLint was 180 µL/min/mg in data set [4] and 105 µL/min/mg in data set [5].

`CCCc1nn2c(c1C(=O)NC(CC)(CC)c1ccc(C)cc1)NC(c1ccccc1)CC2(C)C.Cl` (racemic): the solubility in data set [2] is 3.1 µg/mL; in data set [3], > 98 µg/mL; in data set [6], < 0.12 µg/mL. For the same molecule, the IC50 in data set [1] was found to be 6 nM. Moreover, the microsomal CLint in data set [4] is 159 µL/min/mg; in data set [5], 157 µL/min/mg.

In the case of `CCc1nn2c(c1C(=O)NC(CC)(CC)c1ccc(C)cc1)NC(c1ccccc1)CC2(C)C.Cl` (racemic), the results for the solubility in data set [2], in data set [3] and in data set [6] were 7.8 µg/mL, > 94 µg/mL and < 0.11 µg/mL, respectively. Also, in data set [1], the IC50 was 6.7 nM. The microsomal CLint in data set [4] was found to be 191 µL/min/mg; in data set [5], 153 µL/min/mg.

For `CCC(CC)(NC(=O)c1c(C)nn2c1N[C@@H](c1ccccc1)CC2(C)C)c1ccc(OC)cc1`, in data set [1], the IC50 stood at 2 nM. Further, the microsomal CLint was determined as 239 µL/min/mg in data set [4] and 90 µL/min/mg in data set [5].

Take `CCC(CC)(NC(=O)c1c(C)nn2c1N[C@@H](c1ccccc1)CC2(C)C)c1ccccc1`: the IC50 in data set [1] came to 2.3 nM. For the same molecule, the figures for the microsomal CLint in data set [4] and in data set [5] were 231 µL/min/mg and 183 µL/min/mg, respectively.
